The record followed here is ChEMBL document CHEMBL1828541, “New aporphinoid 5-HT2A and α1A antagonists via structural manipulations of nantenine” (Bioorg Med Chem, 2011).

Bounds are passed on as bounds.

Common to all, as to assay type: functional, cell-based
In assay [1] the target is T1, Alpha-1A adrenergic receptor (Homo sapiens) (UniProt P35348).
T1 sequence (whole entry): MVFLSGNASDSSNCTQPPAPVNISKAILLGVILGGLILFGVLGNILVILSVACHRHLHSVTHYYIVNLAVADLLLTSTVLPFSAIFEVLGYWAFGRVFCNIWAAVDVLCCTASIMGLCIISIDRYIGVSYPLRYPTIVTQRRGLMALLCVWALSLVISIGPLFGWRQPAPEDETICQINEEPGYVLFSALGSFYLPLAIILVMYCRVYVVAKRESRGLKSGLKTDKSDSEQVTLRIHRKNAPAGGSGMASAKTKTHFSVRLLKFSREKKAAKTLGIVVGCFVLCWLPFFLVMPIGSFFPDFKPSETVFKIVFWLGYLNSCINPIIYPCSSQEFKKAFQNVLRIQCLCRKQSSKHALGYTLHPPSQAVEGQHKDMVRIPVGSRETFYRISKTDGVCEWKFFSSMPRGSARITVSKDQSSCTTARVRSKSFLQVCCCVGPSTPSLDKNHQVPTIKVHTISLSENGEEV
Briefly: Antagonist activity at human alpha1A receptor assessed as inhibition of intracellular calcium mobilization by FLIPR assay. A digest of the protocol: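 Human α1A-adrenergic receptor, FLIPR Tetra calcium-mobilization assay with a calcium-sensitive fluorescent dye. Ke was derived from agonist concentration-response EC50 shifts by a single antagonist concentration, using Ke = [L]/(DR-1) as for the 5-HT2A set.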
For orientation: A change in cytosolic calcium serves as a functional read-out for many receptors and channels.

Assay [2] deals with 5-hydroxytryptamine receptor 2A (Homo sapiens) (UniProt P28223). Briefly: Antagonist activity at human 5-HT2A receptor assessed as inhibition of intracellular calcium mobilization by FLIPR assay. A digest of the protocol:
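FLIPR Tetra calcium-dye assay at human 5-HT2A. Compounds without intrinsic activity that inhibited the fluorescence rise to the EC80 of 5-HT by at least 50% at 10 μM went on to Ke determination. For this, an 8-point half-log 5-HT concentration-response curve was run with and without a single antagonist concentration. Ke = [L]/(DR-1), where DR = A'/A (ratio of 5-HT EC50s).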

Assay [3] has the same target. Briefly: Agonist activity at human 5-HT2A receptor assessed as intracellular calcium mobilization at 10 uM by FLIPR assay. A digest of the protocol: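 Multi-well FLIPR Tetra screen at 10 μM for intrinsic activity at human 5-HT2A receptor. Read-out is receptor-mediated mobilization of internal calcium, detected with a calcium-sensitive fluorescent dye.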

Chain of 5-hydroxytryptamine receptor 2A (Homo sapiens) (P28223 whole entry): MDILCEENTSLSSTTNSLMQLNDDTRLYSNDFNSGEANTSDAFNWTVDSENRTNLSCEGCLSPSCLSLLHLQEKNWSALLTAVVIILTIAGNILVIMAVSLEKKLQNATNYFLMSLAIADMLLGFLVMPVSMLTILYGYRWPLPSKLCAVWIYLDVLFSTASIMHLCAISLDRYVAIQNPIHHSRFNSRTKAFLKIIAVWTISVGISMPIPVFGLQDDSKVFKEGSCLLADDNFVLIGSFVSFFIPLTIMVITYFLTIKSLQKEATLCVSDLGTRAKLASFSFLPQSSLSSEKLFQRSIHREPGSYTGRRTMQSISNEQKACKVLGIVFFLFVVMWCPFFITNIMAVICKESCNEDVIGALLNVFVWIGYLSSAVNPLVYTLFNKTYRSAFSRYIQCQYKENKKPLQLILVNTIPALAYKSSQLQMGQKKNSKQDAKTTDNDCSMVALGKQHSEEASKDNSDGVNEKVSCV

In the case of `CCOc1cc2c3c(c1OC)-c1cc4c(cc1CC3N(C)CC2)OCO4` (racemic), the Ke in assay [1] amounted to 52 nM; in assay [2], 378 nM.

On to `CCCCN1CCc2cc(OC)c(OC)c3c2C1Cc1cc2c(cc1-3)OCO2` (racemic), for which the Ke in assay [1] was 210 nM; in assay [2] it was above 10000 nM. For orientation: Emax means the size of the effect at its maximum, as opposed to the concentration needed. Regarding `COc1cc2c3c(c1OCC1CCCC1)-c1cc4c(cc1CC3N(C)CC2)OCO4` (racemic), the Ke in assay [1] is above 10000 nM. Moreover, the Emax in assay [3] turned out to be 35%. On to `COc1c(OCC2CC2)cc2c3c1-c1cc4c(cc1CC3N(C)CC2)OCO4` (racemic), for which the Ke in assay [1] was 195 nM; in assay [2], 484 nM.

`CCCCCN1CCc2cc(OC)c(OC)c3c2C1Cc1cc2c(cc1-3)OCO2` (racemic): the values for the Ke in assay [1] and in assay [2] were 720 nM and above 10000 nM, respectively. For `COc1c(OCc2ccccc2)cc2c3c1-c1cc4c(cc1CC3N(C)CC2)OCO4` (racemic), the Ke in assay [1] was found to be 1920 nM; in assay [2], 154 nM. The matching figures for `CCCCCOc1cc2c3c(c1OC)-c1cc4c(cc1CC3N(C)CC2)OCO4` (racemic): 449 nM and above 10000 nM. Turning to `CCCCCCOc1c(OC)cc2c3c1-c1cc4c(cc1CC3N(C)CC2)OCO4` (racemic), the Ke was above 10000 nM in assay [1] and 71 nM in assay [2]. `CCCOc1cc2c3c(c1OC)-c1cc4c(cc1CC3N(C)CC2)OCO4` (racemic): the Ke in assay [1] came out at 133 nM; in assay [2] it was 389 nM. Regarding `CCN1CCc2cc(OC)c(OC)c3c2C1Cc1cc2c(cc1-3)OCO2` (racemic), the Ke in assay [1] turned out to be 26 nM. On to `COc1cc2c3c(c1OC)-c1cc4c(cc1CC3N(CC1CC1)CC2)OCO4` (racemic), for which the Ke in assay [1] was 319 nM; in assay [2], above 10000 nM. The like results for `COc1c(Br)c2c3c(c1OC)-c1cc4c(cc1CC3N(C)CC2)OCO4` (racemic) were, in that order, above 10000 nM and 53 nM. The matching figures for `COc1cc2c3c(c1OCC(C)C)-c1cc4c(cc1CC3N(C)CC2)OCO4` (racemic): above 10000 nM and 367 nM. The matching figures for `COc1cc2c3c(c1OCC1CCCCC1)-c1cc4c(cc1CC3N(C)CC2)OCO4` (racemic): above 10000 nM and 1720 nM.

For `CCCN1CCc2cc(OC)c(OC)c3c2C1Cc1cc2c(cc1-3)OCO2` (racemic), the Ke in assay [1] is 38 nM; in assay [2], above 10000 nM. The matching figures for `CCC(CC)COc1c(OC)cc2c3c1-c1cc4c(cc1CC3N(C)CC2)OCO4` (centres undefined): above 10000 nM and 806 nM.

On to `COc1cc2c3c(c1OC)-c1cc4c(cc1CC3N(C)CC2)OCO4` (racemic), for which the Ke in assay [1] was determined as 36 nM. Take `COc1c(Br)c2c3c(c1OC)-c1c(Br)c4c(c(Br)c1CC3N(C)CC2)OCO4` (racemic): the Ke in assay [1] was above 10000 nM; in assay [2] it was 43 nM.

Take `COc1cc2c3c(c1OCC1CCC1)-c1cc4c(cc1CC3N(C)CC2)OCO4` (racemic): the Ke in assay [1] is above 10000 nM. In assay [3], the maximal response (Emax) stood at 25%.

Consider `C=CCOc1c(OC)cc2c3c1-c1cc4c(cc1CC3N(C)CC2)OCO4` (racemic), for which the Ke is above 10000 nM in assay [1] and 70 nM in assay [2]. The matching figures for `COc1cc2c3c(c1OCCCO)-c1cc4c(cc1CC3N(C)CC2)OCO4` (racemic): above 10000 nM and 708 nM. The matching figures for `CCCCOc1cc2c3c(c1OC)-c1cc4c(cc1CC3N(C)CC2)OCO4` (racemic): 234 nM and 943 nM. For the molecule `COc1cc2c3c(c1OCCC(C)C)-c1cc4c(cc1CC3N(C)CC2)OCO4` (racemic), the Ke in assay [1] was above 10000 nM. Besides, the Emax in assay [3] was determined as 19%.
